The source of these data is ChEMBL document CHEMBL1121825, “A potent, new, sedative--hypnotic agent: 5,7-dihydro-5,5,7,7-tetramethyl-3-(3-nitrophenyl)furo[3,4-e]-as-triazine 4-oxide” (J Med Chem, 1981).

Test [1] has as its system Mus musculus. Kind of test: Ability to reinduce anesthesia in mice as a measure of in vivo sedative-hypnotic activity. Type of test: functional. A digest of the protocol: (§1)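 Male Royal Hart mice (20–25 g) were anesthetized with hexobarbital 70.0 mg/kg iv. While they were regaining the righting reflex, compound was given ip. Reinduction was scored as loss of righting reflex for 10 min. ED50 (mg/kg) is the dose reinducing anesthesia in 50% of mice, estimated by probit analysis (Miller–Tainter).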

Test [2] relates to Mus musculus. Kind of test: Tested for ability to reinduce anesthesia in mice when administered intraperitoneally as a measure of in vivo sedative-hypnotic activity; D represents Toxic. In kind it is functional, organism-based. Put shortly: as §1

Structures are written as SMILES.

The ED50 is the midpoint of the dose-response relation. Turning to `CC1(C)OC(C)(c2ccccc2)c2nnc(-c3cccc([N+](=O)[O-])c3)nc21` (centres undefined), the ED50 in the test with Mus musculus [1] was determined as 800 mg/kg.
Same read-out and setting: then `CC1(C)OC(C)(C)c2nnc(-c3ccccc3)cc21.Cl`, with 112 mg/kg.
Same read-out and setting: the result for `CC1(C)OC(C)(C)c2c1ncc(-c1ccccc1)[n+]2[O-].Cl` reads 1000 mg/kg; that for `CC1(C)OC(C)(C)c2nc(-c3ccccn3)nnc21`, 21 mg/kg.
In the test on Mus musculus [1], `CC1(C)OC(C)(C)c2c1nnc(-c1cc([N+](=O)[O-])cc([N+](=O)[O-])c1)[n+]2[O-]` returned an ED50 of 500 mg/kg.
The compound `CC1(C)OC(C)(C)c2nc(-c3ccncc3)nnc21` gave an ED50 with Mus musculus [1] of 56.2 mg/kg.
As to `Cc1nnc(-c2ccccn2)nc1C`, the ED50 result in the test on Mus musculus [2] is “Toxic”.
Consider `CC1(C)OC2(CCCCC2)c2c1nnc(-c1ccccc1)[n+]2[O-]`, for which it took a dose of 183 mg/kg to reach the 50% effect level with Mus musculus [1] (ED50).
The same measure, in the same setting: then `CC1(C)OC(C)(C)c2c1nnc(-c1ccc(F)cc1)[n+]2[O-]`, with 500 mg/kg.
As for `CC1(C)OC(C)(C)c2c1nnc(-c1ccccc1)[n+]2[O-]`, the 50% effect level in the test on Mus musculus [1] (ED50) was put at a dose of 163 mg/kg.
Still for that read-out and setting: the result for `CC1(C)OC(C)(C)c2nc(-c3cccc(C(F)(F)F)c3)nnc21` reads 500 mg/kg; that for `CC1(C)OC(C)(C)c2c1nnc(-c1cccc(F)c1)[n+]2[O-]`, 74.9 mg/kg; that for `CC1(C)OC(C)(C)c2c1nnc(-c1cccc(Cl)c1)[n+]2[O-]`, 500 mg/kg.
On the same count and under the same terms, the result for `CC1(C)C/C(=N\Nc2ccccc2[N+](=O)[O-])C(C)(C)O1` reads 1000 mg/kg; that for `CC1(C)OC(C)(C)C(N=N)=C1O`, 133 mg/kg; that for `CC1(C)OC(C)(C)c2nc(-c3ccc4ccccc4n3)nnc21`, 168 mg/kg.
In the case of `CC1(C)C/C(=N\Nc2ccccc2)C(C)(C)O1`, the ED50 in the test with Mus musculus [1] stood at 162 mg/kg.
The same measure, in the same setting: then `CC1(C)C=CC(C)(C)c2nc(-c3cccc(S(N)(=O)=O)c3)nnc21`, with 1000 mg/kg; and `CC1(C)OC(C)(C)c2nc(Cc3ccccc3)nnc21`, with 25 mg/kg.
